Results reported in ChEMBL document CHEMBL4359914, “Design, synthesis and biological evaluation of stereo- and regioisomers of amino aryl esters as multidrug resistance (MDR) reversers” (Eur J Med Chem, 2019).
pEC50, pIC50: −log10 of the molar value. Activity calls are given as the source filed them. The calls are words filed in the database; no cut-off is given here.

Columns and labels:
[1] = target: T1, ATP-dependent translocase ABCB1 (Homo sapiens, UniProt P08183); experiment: Inhibition of P-gp (unknown origin) expressed in MDCK-MDR1 cells assessed as increase in calcein-AM accumulation incubated for 30 mins by calcein-AM dye based fluorescence assay; type: cell-based
T1 sequence (P08183 whole entry): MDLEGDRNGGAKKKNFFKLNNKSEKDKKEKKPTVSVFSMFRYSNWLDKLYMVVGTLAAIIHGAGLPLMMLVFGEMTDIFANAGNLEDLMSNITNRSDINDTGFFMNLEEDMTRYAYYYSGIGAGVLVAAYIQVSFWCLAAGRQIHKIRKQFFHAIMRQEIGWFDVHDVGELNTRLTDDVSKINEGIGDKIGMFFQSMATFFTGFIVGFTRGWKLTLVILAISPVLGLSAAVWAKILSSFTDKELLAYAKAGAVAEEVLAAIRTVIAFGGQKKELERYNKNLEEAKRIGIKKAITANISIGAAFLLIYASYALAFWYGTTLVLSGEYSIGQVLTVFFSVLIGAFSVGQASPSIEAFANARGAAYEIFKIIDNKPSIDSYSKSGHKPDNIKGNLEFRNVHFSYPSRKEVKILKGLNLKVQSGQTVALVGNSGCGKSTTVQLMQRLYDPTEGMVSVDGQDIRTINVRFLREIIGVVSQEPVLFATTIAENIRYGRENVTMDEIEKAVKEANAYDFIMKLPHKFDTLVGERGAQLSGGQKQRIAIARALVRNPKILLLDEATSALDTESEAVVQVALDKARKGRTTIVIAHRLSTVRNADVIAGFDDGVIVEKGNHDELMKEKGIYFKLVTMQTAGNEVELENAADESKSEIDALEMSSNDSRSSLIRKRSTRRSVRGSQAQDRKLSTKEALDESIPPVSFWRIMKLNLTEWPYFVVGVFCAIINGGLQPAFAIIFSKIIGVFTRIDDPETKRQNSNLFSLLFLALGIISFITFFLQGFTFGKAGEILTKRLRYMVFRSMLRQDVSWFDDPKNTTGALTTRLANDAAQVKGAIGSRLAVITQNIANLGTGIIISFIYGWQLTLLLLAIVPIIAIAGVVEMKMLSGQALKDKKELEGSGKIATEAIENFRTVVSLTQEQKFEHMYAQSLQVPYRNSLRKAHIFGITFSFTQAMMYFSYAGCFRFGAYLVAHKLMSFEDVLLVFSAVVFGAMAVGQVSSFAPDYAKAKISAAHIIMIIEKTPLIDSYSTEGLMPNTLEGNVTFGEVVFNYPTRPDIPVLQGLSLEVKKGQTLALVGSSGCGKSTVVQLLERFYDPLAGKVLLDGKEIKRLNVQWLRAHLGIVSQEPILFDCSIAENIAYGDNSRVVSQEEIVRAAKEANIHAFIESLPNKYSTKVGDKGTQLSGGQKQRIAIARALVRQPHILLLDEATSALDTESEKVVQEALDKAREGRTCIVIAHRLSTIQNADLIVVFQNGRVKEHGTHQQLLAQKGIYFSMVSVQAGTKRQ

[2] = target: T1, ATP-dependent translocase ABCB1; experiment: Inhibition of P-gp in human K562/DOX cells assessed as drug level causing 50% increase in nuclear pirarubicin concentration incubated for 30 mins by fluorescence based assay; type: cell-based; settings: read-out: I0.5
[3] = target: T1, ATP-dependent translocase ABCB1; experiment: Inhibition of P-gp in human K562/DOX cells assessed as drug level causing maximum increase in nuclear pirarubicin concentration incubated for 30 mins by fluorescence based assay relative to control; type: cell-based; settings: 0.5 h
[4] = target: T2, Broad substrate specificity ATP-binding cassette transporter ABCG2 (Homo sapiens, UniProt Q9UNQ0); experiment: Inhibition of BCRP (unknown origin) expressed in MDCK cells assessed as increase in Hoechst 33342 accumulation incubated for 30 mins by Hoechst 33342 dye based fluorescence assay; type: cell-based; settings: for pEC50: read-out: EC50
T2 sequence (Q9UNQ0 whole entry): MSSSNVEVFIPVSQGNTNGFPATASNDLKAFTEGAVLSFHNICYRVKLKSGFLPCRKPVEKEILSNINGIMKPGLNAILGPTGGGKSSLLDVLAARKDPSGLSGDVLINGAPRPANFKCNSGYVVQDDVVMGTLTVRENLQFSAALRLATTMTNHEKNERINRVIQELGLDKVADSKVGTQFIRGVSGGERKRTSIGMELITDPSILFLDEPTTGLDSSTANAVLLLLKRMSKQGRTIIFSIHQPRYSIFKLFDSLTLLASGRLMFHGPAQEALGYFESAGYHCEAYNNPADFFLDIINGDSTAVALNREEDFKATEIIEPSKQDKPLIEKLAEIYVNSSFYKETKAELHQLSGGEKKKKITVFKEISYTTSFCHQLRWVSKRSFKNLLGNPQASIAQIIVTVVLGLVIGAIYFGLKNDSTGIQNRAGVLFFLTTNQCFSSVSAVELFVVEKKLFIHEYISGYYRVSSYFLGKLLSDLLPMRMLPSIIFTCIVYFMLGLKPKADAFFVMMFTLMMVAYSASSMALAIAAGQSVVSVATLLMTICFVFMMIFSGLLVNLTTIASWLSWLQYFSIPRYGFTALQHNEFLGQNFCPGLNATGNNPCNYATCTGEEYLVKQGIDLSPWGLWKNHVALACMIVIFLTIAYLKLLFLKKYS

[5] = target: T1, ATP-dependent translocase ABCB1; experiment: Inhibition of MDR1 (unknown origin) expressed in MDCK-MDR1 cells assessed as decrease in ATP consumption incubated for 2 hrs by ATPlite luminescence assay; type: cell-based; settings: mdck-mdr1, 2 h
[6] = Chemical stability of compound assessed as half life in PBS at 1 uM incubated 120 mins by LC-MS/MS analysis; type: physicochemical
Method in brief: (§1)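 Analyte added to PBS or human plasma (healthy volunteer, stored at -80 °C) to 1 μM; incubated at 37 °C for 0, 30, 60 and 120 min, triplicate per time point. Internal standard solution added, centrifuged, supernatant dried under nitrogen and redissolved. Analyte quantified by LC-MS/MS in MRM mode; half-life derived from decay rate k.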

[7] = Stability of compound in human plasma assessed as half life at 1 uM incubated for 120 min by LC-MS/MS analysis; type: ADME, cell-free; method in brief: as §1
BCRP (ABCG2) = target: T3, BCRP (ABCG2) (Homo sapiens, UniProt Q9UNQ0); experiment: Inhibition of BCRP (unknown origin) expressed in MDCK cells assessed as increase in Hoechst 33342 accumulation at upto 100 uM incubated for 30 mins by Hoechst 33342 dye based fluorescence assay; type: cell-based; settings: MDCK cells expressing BCRP, probe Hoechst 33342
T3 sequence (Q9UNQ0 whole entry): T2 sequence (Q9UNQ0 whole entry)

P-gp (ABCB1) = P-gp (ABCB1) (Homo sapiens, UniProt P08183); experiment: Inhibition of P-gp (unknown origin) in […] MDCK-MDR1 cells assessed as increase in doxorubicin-induced cytotoxicity at 500 nM […] by MTT assay relative to control; type: cell-based; settings: probe doxorubicin
P-gp (ABCB1), sequence (P08183 whole entry): as the sequence (P08183 whole entry) above

MDCK [8] = experiment: Cytotoxicity against dog MDCK cells assessed as reduction in cell viability incubated for 24 hrs by MTT assay; type: cell-based; settings: Canis lupus familiaris
Method in brief: (§2)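 MDCK parental, MDCK-MDR1 and MDCK-MRP1 cells grown in DMEM high glucose with 10% FBS, 2 mM glutamine, penicillin/streptomycin at 37 °C, 5% CO2. Compound exposure 24 h; viability by MTT. EC50 taken per line; selectivity ratio computed as EC50 parental/EC50 MDR.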

MDCK [9] = experiment: Induction of ROS-mediated cell death in dog MDCK cells expressing MRP1 at 500 nM incubated for 24 hrs by DCFDA-AM staining based ATPlite luminescence assay; type: functional; settings: Canis lupus familiaris
Method in brief: (§3)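 Viability by ATPlite luminescence; untreated cell RLU set as 100%, results as % viable cells vs untreated. Quadruplicates, n = 3, means ± SD.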

MDCK [10] = experiment: Induction of ROS-mediated cell death in dog MDCK cells expressing MRP1 at 500 nM in presence of NAC incubated for 24 hrs by DCFDA-AM staining based ATPlite luminescence assay; type: functional; settings: Canis lupus familiaris; method in brief: as §3
MDCK [11] = experiment: Cytotoxicity against dog MDCK cells expressing MRP1 assessed as reduction in cell viability incubated for 24 hrs by MTT assay; type: functional, cell-based; settings: Canis lupus familiaris; method in brief: as §2
MDCK [12] = experiment: Induction of ROS generation in dog MDCK cells over expressing MRP1 at 500 nM incubated for 24 hrs by DCFDA-AM staining based ATPlite luminescence assay; type: functional, cell-based; settings: Canis lupus familiaris
Method in brief: (§4)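 MDCK-MRP1 or MDCK-MDR1 cells grown 24 h in fresh medium or with 500 nM compound, with or without 10 mM N-acetyl-cysteine. Intracellular ROS measured fluorimetrically with DCFDA-AM probe, expressed as nmol/mg cellular protein; duplicates, n = 3, means ± SD.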

MDCK-MDR1 [13] = experiment: Cytotoxicity against dog MDCK-MDR1 cells assessed as reduction in cell viability incubated for 24 hrs by MTT assay; type: functional, cell-based; settings: Canis lupus familiaris, MDCK-MDR1, 24 h; method in brief: as §2
MDCK-MDR1 [14] = experiment: Induction of ROS-mediated cell death in dog MDCK-MDR1 cells at 500 nM incubated for 24 hrs by DCFDA-AM staining based ATPlite luminescence assay; type: functional; settings: Canis lupus familiaris; method in brief: as §3
MDCK-MDR1 [15] = experiment: Induction of ROS-mediated cell death in dog MDCK-MDR1 cells at 500 nM incubated for 24 hrs in presence of NAC by DCFDA-AM staining based ATPlite luminescence assay; type: functional; settings: Canis lupus familiaris; method in brief: as §3
MDCK-MDR1 [16] = experiment: Induction of ROS generation in dog MDCK-MDR1 cells at 500 nM incubated for 24 hrs by DCFDA-AM staining based ATPlite luminescence assay; type: functional, cell-based; settings: Canis lupus familiaris; method in brief: as §4

| Compound | pEC50 [1] | pIC50 [2] | Alpha max [3] | EC50 ([4]; mdck) | inhibition (INH) [5] | half-life at 1 µM [6] [h] | half-life at 1 µM [7] [h] | inhibition at 0.5 h (BCRP (ABCG2)) [%] | pEC50 [4] | inhibition at 24 h, 0.5 µM (P-gp (ABCB1)) [%] | pEC50 (MDCK [8]) | Activity (MDCK [9]) | Activity (MDCK [10]) | pEC50 (MDCK [11]) | Activity (MDCK [12]) | pEC50 (MDCK-MDR1 [13]) | Activity (MDCK-MDR1 [14]) | Activity (MDCK-MDR1 [15]) | Activity (MDCK-MDR1 [16]) |
| --- | --- | --- | --- | --- | --- | --- | --- | --- | --- | --- | --- | --- | --- | --- | --- | --- | --- | --- | --- |
| COc1cc(/C=C/C(=O)OC[C@H](C)CN(C)CCCCCOC(=O)c2cc(OC)c(OC)c(OC)c2)cc(OC)c1OC | 6.00 | 6.40 | 0.99 | Not Active | Not Active | ≥ 4 | 0.483 | 0 |  |  |  |  |  |  |  |  |  |  |  |
| COc1cc(/C=C/C(=O)OCCCCCN(C)C[C@@H](C)COC(=O)c2cc(OC)c(OC)c(OC)c2)cc(OC)c1OC | 6.51 | 6.46 | 0.72 |  | Not Active | ≥ 4 | ≥ 4 |  | 4.39 | 30 | 4.00 | Active | Active | 4.93 | Active |  |  |  |  |
| COc1cc(/C=C/C(=O)OCCCN(C)C[C@H](C)COC(=O)c2cc(OC)c(OC)c(OC)c2)cc(OC)c1OC | 6.26 | 6.27 | 0.89 |  | Not Active | ≥ 4 | ≥ 4 |  | 5.19 |  | 4.00 |  |  |  |  | 4.40 | Active | Active | Active |
